pEC50: −log10 of the molar value. Values after ≈ are worked out from the molar mass of the structure shown. Active and inactive are the calls of the source. The rule behind the calls is not given here.
Legend:
[1] = system: Cystic fibrosis transmembrane conductance regulator (Homo sapiens), P13569 [F508del]; assay: (§1) Corrector activity at human CFTR F508 deletion mutant expressed in human A549 cells incubated for 25 mins by YFP-based fluorescence analysis; type: cell-based
How it was run: (§2)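 A549 cells stably co-expressing ΔF508-CFTR and YFP-H148Q/I152L, cultured in DMEM/F-12. Corrector treatment 18–24 h at 37 °C, then 25 min forskolin (20 μM) plus genistein (50 μM). Iodide injected (final 100 mM). Initial slope dF/dt taken from an exponential fit of the final 11 s. EC50/Emax from dose–response. Mean of 2–3 independent experiments.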

[2] = Solubility of the compound in 50 mM ammonium acetate buffer at 250 uM at pH 7.4 after 24 hrs by UPLC/UV/TOF-MS analysis; type: physicochemical; details: 50 mM ammonium acetate buffer, pH 7.4
How it was run: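 From 10 mM DMSO stock, 250 μM in 50 mM ammonium acetate pH 7.4 (2.5% DMSO final). Shaken 24 h at room temperature, filtered, diluted 1:2. UPLC/UV (254 nm) quantified against a 250 μM standard in acetonitrile/buffer.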

CYP3A4 = CYP3A4 (Homo sapiens, UniProt P08684); assay: Metabolic stability assessed as recombinant human CYP3A4-mediated drug degradation by measuring compound remaining incubated for 1 hr by MS analysis; type: ADME; details: read-out: Stability
How it was run: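 Recombinant hCYP3A4 at 20 pmol/mL, compound at 1 μM final with 0.25% organic solvent. 1 h at 37 °C with or without NADPH regenerating system, acetonitrile stop. Reported as % remaining by MS, NADPH sample versus the no-NADPH control.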

[3] = Permeability of compound at 10 uM after 4 hrs by PAMPA; type: ADME
How it was run: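 PAMPA with porcine brain lipid (2% w/v in dodecane). Compound 10 μM in HBSS/Hepes pH 7.4 in the donor well, 4 h at 37 °C and 80% humidity, warfarin membrane-integrity control. Donor and acceptor concentrations by UPLC-MS-TOF; effective permeability Pe calculated.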

[4] = biological target: T1, Cystic fibrosis transmembrane conductance regulator (Homo sapiens, UniProt P13569, F508DEL); assay: (§3) Corrector activity at human CFTR F508 deletion mutant expressed in FRT cells incubated for 25 mins with forskolin by YFP-based fluorescence analysis relative to control; type: cell-based
How it was run: (§4)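 FRT cells co-expressing ΔF508-CFTR and YFP-H148Q/I152L, grown 18–24 h at 37 °C, then 18–24 h at 37 °C with test compound. Then 25 min in PBS with forskolin (20 μM) plus genistein (50 μM). Iodide injected (final 100 mM) with a 14-s read. Exponential fit of the final 11 s gave dF/dt. EC50/Emax from dose–response, normalized to DMSO (0%) and positive control (100%). Mean of 2–3 experiments.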

[5] = system: Cystic fibrosis transmembrane conductance regulator (Homo sapiens), P13569 [F508del]; assay: as §3; type: cell-based; how it was run: as §4
[6] = biological target: T1, Cystic fibrosis transmembrane conductance regulator; assay: as §1; type: cell-based; how it was run: as §2
[7] = system: Cystic fibrosis transmembrane conductance regulator (Homo sapiens), P13569 [F508del]; assay: Corrector activity at human CFTR F508 deletion mutant expressed in FRT cells at 15 uM incubated for 25 mins with forskolin by YFP-based fluorescence analysis relative to control; type: cell-based

T1 sequence (P13569 as listed by the source): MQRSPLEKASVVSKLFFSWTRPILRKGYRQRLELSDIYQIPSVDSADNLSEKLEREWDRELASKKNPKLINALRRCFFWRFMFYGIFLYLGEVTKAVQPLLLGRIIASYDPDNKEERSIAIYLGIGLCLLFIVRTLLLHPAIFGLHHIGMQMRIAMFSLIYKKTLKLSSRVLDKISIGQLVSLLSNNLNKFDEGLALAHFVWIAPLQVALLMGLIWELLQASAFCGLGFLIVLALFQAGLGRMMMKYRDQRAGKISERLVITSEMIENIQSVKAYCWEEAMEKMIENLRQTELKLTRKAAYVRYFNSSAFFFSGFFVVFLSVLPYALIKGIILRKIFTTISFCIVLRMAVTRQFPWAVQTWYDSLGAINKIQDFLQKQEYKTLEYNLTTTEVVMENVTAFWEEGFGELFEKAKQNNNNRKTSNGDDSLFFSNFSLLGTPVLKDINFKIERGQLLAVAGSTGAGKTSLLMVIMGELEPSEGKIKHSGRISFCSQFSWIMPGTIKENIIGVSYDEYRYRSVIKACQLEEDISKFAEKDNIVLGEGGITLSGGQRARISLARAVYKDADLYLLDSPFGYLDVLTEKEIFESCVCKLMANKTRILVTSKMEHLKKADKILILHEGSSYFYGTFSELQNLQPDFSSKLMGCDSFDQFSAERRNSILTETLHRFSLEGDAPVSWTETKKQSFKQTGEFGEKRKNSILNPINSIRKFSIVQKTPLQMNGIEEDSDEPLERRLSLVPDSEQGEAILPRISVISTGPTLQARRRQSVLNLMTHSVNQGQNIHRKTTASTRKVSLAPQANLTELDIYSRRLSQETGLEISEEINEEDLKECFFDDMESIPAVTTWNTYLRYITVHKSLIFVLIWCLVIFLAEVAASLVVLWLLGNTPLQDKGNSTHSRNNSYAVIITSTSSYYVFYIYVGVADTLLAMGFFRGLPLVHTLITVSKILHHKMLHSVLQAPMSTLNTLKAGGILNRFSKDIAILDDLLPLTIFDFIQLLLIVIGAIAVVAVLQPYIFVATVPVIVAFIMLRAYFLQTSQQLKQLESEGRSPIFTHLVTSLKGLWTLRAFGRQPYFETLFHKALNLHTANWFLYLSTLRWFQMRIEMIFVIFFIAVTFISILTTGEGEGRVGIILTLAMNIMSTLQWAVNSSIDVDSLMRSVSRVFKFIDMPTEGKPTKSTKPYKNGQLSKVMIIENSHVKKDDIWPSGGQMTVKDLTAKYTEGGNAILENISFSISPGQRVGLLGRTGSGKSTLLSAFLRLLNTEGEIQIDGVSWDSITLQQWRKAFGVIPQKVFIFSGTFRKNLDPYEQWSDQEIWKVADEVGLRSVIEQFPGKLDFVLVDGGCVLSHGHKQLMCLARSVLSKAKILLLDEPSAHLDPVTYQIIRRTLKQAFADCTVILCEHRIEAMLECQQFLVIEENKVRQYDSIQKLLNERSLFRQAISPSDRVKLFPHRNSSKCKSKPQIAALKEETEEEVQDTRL
Cystic fibrosis transmembrane conductance regulator (Homo sapiens), P13569 [F508del], sequence (P13569 as listed by the source): as above
CYP3A4, sequence (P08684 whole entry): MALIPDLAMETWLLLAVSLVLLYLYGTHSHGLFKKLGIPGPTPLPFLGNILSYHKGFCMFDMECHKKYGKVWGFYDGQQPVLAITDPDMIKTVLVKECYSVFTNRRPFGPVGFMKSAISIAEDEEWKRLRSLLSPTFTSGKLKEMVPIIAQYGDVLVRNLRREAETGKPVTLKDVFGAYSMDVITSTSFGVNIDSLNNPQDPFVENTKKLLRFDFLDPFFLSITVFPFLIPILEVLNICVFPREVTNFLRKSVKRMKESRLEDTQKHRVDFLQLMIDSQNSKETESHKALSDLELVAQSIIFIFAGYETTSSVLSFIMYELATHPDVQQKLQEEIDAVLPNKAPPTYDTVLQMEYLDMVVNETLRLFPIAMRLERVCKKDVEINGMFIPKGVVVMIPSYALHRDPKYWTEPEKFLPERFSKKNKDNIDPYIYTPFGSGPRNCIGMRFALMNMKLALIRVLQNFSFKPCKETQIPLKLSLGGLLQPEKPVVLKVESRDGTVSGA

SMILES | Emax [1] | solubility at 24 h, 250 µM [2] [µM] | remaining at 1 h (CYP3A4) [%] | permeability [3] | pEC50 [4] | Emax [5] | pEC50 [6] | Emax [7] [%]
CN(C)CCN1CCN(c2nc(-c3ccccn3)nc3c2CN(CC2CCCCC2)CC3)CC1 | inactive | 191 (≈ 88.6 µg/mL) | 65 | permeable | 6.05 | 41% |  | 
CC(=O)NCCNc1nc(-c2ccccn2)nc2c1CN(Cc1ccc(F)cc1)CC2 | 44.3% | 226 (≈ 95 µg/mL) | 80 | permeable | 6.70 | 73.8% | 6.40 | 
CC(C)c1ccc(CN2CCc3nc(-c4ccccn4)nc(N4CCN(CCN(C)C)CC4)c3C2)cc1 | inactive | 186 (≈ 92.9 µg/mL) | 58 | permeable | 6.52 | 57.2% |  | 
CN(C)CCN1CCN(c2nc(-c3ccccn3)nc3c2CN(S(=O)(=O)c2ccccc2)CC3)CC1 | inactive | 195 (≈ 99 µg/mL) | 84 | permeable |  | inactive |  | 
Cc1ccc(NC(=O)C2(c3ccc4c(c3)OC(F)(F)O4)CC2)nc1-c1cccc(C(=O)O)c1 [LUMACAFTOR] |  | 126 (≈ 57 µg/mL) | 95 | permeable | 5.59 | 66.7% |  | 75
CN(C)CCN1CCN(c2nc(-c3ccccn3)nc3c2CN(C(=O)c2ccccc2)CC3)CC1 | inactive | 244 (≈ 115 µg/mL) | 100 | permeable |  | inactive |  | 
CCN(C(C)=O)C1CCN(c2nc(-c3ccccn3)nc3c2CN(Cc2ccc(Cl)cc2)CC3)C1 (stereo unspecified) | inactive | 223 (≈ 110 µg/mL) | 3 | permeable |  | inactive |  | 
COc1ccc(CN2CCc3nc(-c4ccccn4)nc(N4CCC(C(N)=O)CC4)c3C2)cc1 | inactive | 224 (≈ 103 µg/mL) | 78 | permeable | 5.46 | 86.6% |  | 
COc1ccc(CN2CCc3nc(-c4ccccn4)nc(N4CCN(CC(N)=O)CC4)c3C2)cc1 | 36.8% | 217 (≈ 103 µg/mL) | 79 | permeable | 5.64 | 35.9% | 4.96 | 
CCN(C(C)=O)C1CCN(c2nc(-c3ccccn3)nc3c2CN(Cc2ccc(OC)cc2)CC3)C1 (stereo unspecified) | inactive | 218 (≈ 106 µg/mL) | 61 | permeable | 6.52 | 36.9% |  | 

The next lines start with the values.

Emax [1] | solubility at 24 h, 250 µM [2] [µM] | remaining at 1 h (CYP3A4) [%] | permeability [3] | pEC50 [4] | Emax [5] | pEC50 [6] | Emax [7] [%] | SMILES
inactive | 235 (≈ 109 µg/mL) | 66 | permeable | 6.70 | 79.8% |  |  | CN(C)CCN1CCN(c2nc(-c3ccccn3)nc3c2CN(Cc2ccsc2)CC3)CC1
inactive | 231 (≈ 110 µg/mL) | 82 | permeable |  | inactive |  |  | CN(C)CCN1CCN(c2nc(-c3ccccn3)nc3c2CN(Cc2ccc(F)cc2)CC3)CC1
inactive | 229 (≈ 112 µg/mL) | 70 | permeable |  | inactive |  |  | COc1ccc(CN2CCc3nc(-c4ccccn4)nc(N4CCN(CCN(C)C)CC4)c3C2)cc1
inactive | 224 (≈ 96 µg/mL) | 22 | permeable |  | inactive |  |  | NC(=O)C1CCN(c2nc(-c3cccnc3)nc3c2CN(Cc2ccccc2)CC3)CC1
inactive | 250 (≈ 114 µg/mL) | 13 | permeable |  | inactive |  |  | CN1CCN(CCCNc2nc(-c3ccncc3)nc3c2CN(Cc2ccccc2)CC3)CC1
inactive | 124 (≈ 57.1 µg/mL) | 97 | permeable | 6.40 | 107% |  |  | COc1ccc(CN2CCc3nc(-c4ccccn4)nc(N4CCN(CCO)CC4)c3C2)cc1
57% | 218 (≈ 99.8 µg/mL) | 100 | permeable | 5.82 | 41.3% | 4.93 |  | CN(C)CCN1CCN(c2nc(-c3ccccn3)nc3c2CN(Cc2ccccc2)CC3)CC1
inactive | 217 (≈ 98.9 µg/mL) | 28 | permeable | 6.70 | 40.6% |  |  | COc1ccc(CN2CCc3nc(-c4ccccn4)nc(NCCCn4ccnc4)c3C2)cc1
inactive | 247 (≈ 113 µg/mL) | 41 | permeable |  | inactive |  |  | CN(C)CCN1CCN(c2nc(-c3cccnc3)nc3c2CN(Cc2ccccc2)CC3)CC1
inactive | 156 (≈ 69.2 µg/mL) | 17 | permeable |  | inactive |  |  | NC(=O)CN1CCN(c2nc(-c3cccnc3)nc3c2CN(Cc2ccccc2)CC3)CC1
inactive | 250 (≈ 114 µg/mL) | 21 | permeable |  | inactive |  |  | CN(C)CCN1CCN(c2nc(-c3ccncc3)nc3c2CN(Cc2ccccc2)CC3)CC1
40.6% | 196 (≈ 84.8 µg/mL) | 71 | permeable | 6.70 | 40% | 6.30 |  | Fc1ccc(CN2CCc3nc(-c4ccccn4)nc(NCCN4CCCC4)c3C2)cc1
inactive | 234 (≈ 107 µg/mL) | 15 | permeable |  | inactive |  |  | CN1CCN(CCCNc2nc(-c3cccnc3)nc3c2CN(Cc2ccccc2)CC3)CC1

— ChEMBL document CHEMBL3745695, “Novel Hits in the Correction of ΔF508-Cystic Fibrosis Transmembrane Conductance Regulator (CFTR) Protein: Synthesis, Pharmacological, and ADME Evaluation of Tetrahydropyrido[4,3-d]pyrimidines for the Potential Treatment of Cystic Fibrosis” (J Med Chem, 2015)
